Series [1] concerns the target T1, Prostaglandin G/H synthase 2 (Homo sapiens) (UniProt P35354).
T1 sequence (whole entry): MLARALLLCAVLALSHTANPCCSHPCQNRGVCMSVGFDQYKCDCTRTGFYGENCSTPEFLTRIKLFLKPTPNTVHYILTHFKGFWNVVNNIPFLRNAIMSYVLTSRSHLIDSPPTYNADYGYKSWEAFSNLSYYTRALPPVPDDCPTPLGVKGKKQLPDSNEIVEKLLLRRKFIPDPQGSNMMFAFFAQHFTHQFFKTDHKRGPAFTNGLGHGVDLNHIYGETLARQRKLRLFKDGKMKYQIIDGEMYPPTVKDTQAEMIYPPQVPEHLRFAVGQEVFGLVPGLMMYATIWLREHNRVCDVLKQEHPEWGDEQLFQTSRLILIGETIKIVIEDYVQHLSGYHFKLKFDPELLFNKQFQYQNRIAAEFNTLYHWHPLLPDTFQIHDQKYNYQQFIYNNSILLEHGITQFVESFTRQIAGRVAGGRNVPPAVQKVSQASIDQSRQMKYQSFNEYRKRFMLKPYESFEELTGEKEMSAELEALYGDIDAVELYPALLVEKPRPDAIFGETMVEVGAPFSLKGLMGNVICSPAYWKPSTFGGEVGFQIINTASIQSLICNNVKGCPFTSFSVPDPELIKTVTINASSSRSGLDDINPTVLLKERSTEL
As to the kind of experiment: Inhibition of LPS-stimulated human whole blood COX-2 assessed as inhibition of PGE2 production at 10 uM by EIA. An outline of the steps:
(§1)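 Human whole blood COX assay, with COX-1 and COX-2 read as prostaglandin biosynthesis. Relative inhibition (%) was taken at fixed test concentrations of 10 and 100 μM. Mean ± SEM, n = 3−6.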

For series [2], the target named is T1, Prostaglandin G/H synthase 2 (Homo sapiens). As to the kind of experiment: Inhibition of LPS-stimulated human whole blood COX-2 assessed as inhibition of PGE2 production at 100 uM by EIA. An outline of the steps: as §1
For series [3], the target named is T2, Prostaglandin G/H synthase 1 (Homo sapiens, UniProt P23219). As to the kind of experiment: Inhibition of human whole blood COX-1 assessed as inhibition of TXB2 production by EIA. An outline of the steps: (§2)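 Human whole blood COX-1 and COX-2 assay run over a range of test concentrations. IC50 was fitted to a four-parameter logistic dose−response curve, and the COX-1/COX-2 ratio was computed from the two IC50 values. Mean ± SEM, n = 3−6.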

The target in series [4] is T3, Prostaglandin G/H synthase 2 (Homo sapiens, UniProt P35354).
T3 sequence (P35354 whole entry): T1 sequence (whole entry)
As to the kind of experiment: Inhibition of LPS-stimulated human whole blood COX-2 assessed as inhibition of PGE2 production by EIA. The method, boiled down: as §2

The species entered for series [5] is Homo sapiens. As to the kind of experiment: Selectivity index, ratio of IC50 for human COX1 to IC50 for human COX2. The method, boiled down:
as §2

In series [6] the test system is Rattus norvegicus. As to the kind of experiment: Antiinflammatory activity against Wistar rat assessed as inhibition of carrageenan induced edema volume at 37.3 uM/kg, po administered 1 hr prior carrageenan-challenge measured after 3 hrs post challenge. Format: functional. An outline of the steps:
(§3)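 Oral dose of 37.3 μM/kg. Carrageenan (1%) was injected intradermally into the left hindpaw 1 h later. Edema was measured 3 h and 6 h after challenge, and relative inhibition of the edema volume increase was calculated. Mean ± SEM, n = 3−6.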
In general terms: In the carrageenan paw model, swelling and tenderness develop within hours.

The subject of series [7] is Rattus norvegicus. As to the kind of experiment: Antiinflammatory activity against Wistar rat assessed as inhibition of carrageenan induced edema volume at 37.3 uM/kg, po administered 1 hr prior carrageenan-challenge measured after 6 hrs post challenge. Format: functional. An outline of the steps: as §3
In series [8] the test system is Rattus norvegicus. As to the kind of experiment: Toxicity in rat assessed as gastric ulcerogenic activity at 0.37 to 7.45 mM/kg, po measured after 8 hrs. Format: organism-based, Stomach. The note with it: in vivo. An outline of the steps:
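Rats were given oral doses of 0.37, 0.75, 1.12, 1.86, 3.73 or 7.45 mM/kg. Stomachs were removed 8 h later and scored for hemorrhagic damage. Mean ± SEM, n = 3−6.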

In series [9] the target is T2, Prostaglandin G/H synthase 1. As to the kind of experiment: Inhibition of human whole blood COX-1 assessed as inhibition of TXB2 production at 10 uM by EIA. An outline of the steps: as §1
For series [10] the target is unchanged. As to the kind of experiment: Inhibition of human whole blood COX-1 assessed as inhibition of TXB2 production at 100 uM by EIA. An outline of the steps: as §1
Series [11] relates to Rattus norvegicus. As to the kind of experiment: Antiinflammatory activity against Wistar rat assessed as inhibition of carrageenan induced edema volume at 3.73 to 37.3 uM/kg, po administered 1 hr prior carrageenan-challenge measured after 3 to 6 hrs post challenge. Format: functional, organism-based. An outline of the steps:
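Rats dosed orally at 3.73, 11.2 or 37.3 μM/kg. Carrageenan (1%) was injected intradermally into the left hindpaw 1 h after dosing. Footpad edema was measured 3 and 6 h after carrageenan, and relative inhibition of the edema volume increase was calculated. Mean ± SEM, n = 3−6.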

Active and inactive are the calls of the source. The calls are words filed in the database; no cut-off is given here.

T2 sequence (P23219 whole entry): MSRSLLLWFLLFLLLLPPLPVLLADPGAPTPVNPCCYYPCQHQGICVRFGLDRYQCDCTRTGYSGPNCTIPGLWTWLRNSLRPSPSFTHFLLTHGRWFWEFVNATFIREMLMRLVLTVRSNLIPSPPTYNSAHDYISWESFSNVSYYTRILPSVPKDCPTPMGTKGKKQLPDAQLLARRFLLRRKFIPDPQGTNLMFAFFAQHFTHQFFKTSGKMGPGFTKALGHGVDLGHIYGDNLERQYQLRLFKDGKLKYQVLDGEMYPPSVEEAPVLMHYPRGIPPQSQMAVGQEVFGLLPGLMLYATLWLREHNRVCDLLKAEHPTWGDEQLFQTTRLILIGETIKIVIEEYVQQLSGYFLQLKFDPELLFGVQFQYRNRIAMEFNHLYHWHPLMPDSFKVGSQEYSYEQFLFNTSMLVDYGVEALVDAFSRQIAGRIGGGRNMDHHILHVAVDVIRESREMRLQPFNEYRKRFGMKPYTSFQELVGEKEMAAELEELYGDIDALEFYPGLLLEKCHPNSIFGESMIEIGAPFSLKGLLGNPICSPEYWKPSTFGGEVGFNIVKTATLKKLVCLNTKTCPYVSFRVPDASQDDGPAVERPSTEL

The inhibition is the percentage by which the read-out fell short of the control. As a reminder, the IC50 is the point on the concentration scale where inhibition reaches its midpoint. On to `CC(C(=O)O)c1ccc(Cc2ccsc2)cc1F` (configuration not stated), for which the inhibition in series [1] was 60.2%; in series [2], 99.5%; in series [9], 53.9%; in series [10], 87.4%. In addition, the concentration for half-maximal inhibition (IC50) in series [3] is 9.5 µM; in [4] it was 8.3 µM. For the same compound, the Ratio IC50 in series [5] came out at 1.2. Also, the figures for the “inhibition (INH)” value in [6] and in series [7] were 40.2% and 33.4%, respectively. In series [8], the Activity entry is “Toxic”.

On to `Cc1ccc(-c2cc(C(F)(F)F)nn2-c2ccc(S(N)(=O)=O)cc2)cc1`, for which the Ratio IC50 in series [5] was determined as 22.7.

Regarding `CC(C(=O)O)c1ccc(SC2CCCC2=O)cc1F` (configuration not stated), the inhibition in [1] amounted to 55.5%; in [2], 93.1%; in series [9], 0%; in series [10], 60.7%. Moreover, the “inhibition (INH)” value was 38% in [6] and 27.2% in series [7].

In the case of `CC(C(=O)O)c1c(F)cc(CC2CCCC2=O)cc1F` (configuration not stated), the inhibition was 0% in series [1], 70.9% in series [2], 11.3% in series [9] and 79.3% in series [10]. In addition, the “inhibition (INH)” value in [6] is recorded as 21.6%; in series [7] it was 17.7%.

On to `CCC(Cc1ccc(C(C)C(=O)O)c(F)c1)C(C)=O` (configuration not stated), for which the inhibition in series [1] stood at 0%; in [2] it was 82.2%; in [9] it was 78%; in series [10] it was 98.1%. The entries for the “inhibition (INH)” value in series [6] and in [7] were 20.9% and 20.2%, respectively.

Turning to `CC(C(=O)O)c1ccc(O[C@H]2CCC[C@@H]2O)cc1F` (some centres not stated), the inhibition in [1] is 25.4%; in [2], 80.2%; in series [9] it was 10.4%; in series [10], 78.2%. Also, the “inhibition (INH)” value in [6] is less than 0%; in series [7], 13.3%.

Regarding `CC(C(=O)O)c1ccc(S[C@H]2CCC[C@@H]2O)cc1F` (some centres not stated), the inhibition in series [1] was determined as 0%; in series [2], 64.4%; in series [9], 0%; in series [10], 47.6%. Moreover, the “inhibition (INH)” value in [6] and in series [7] was less than 0% throughout.

Turning to `CC(C(=O)O)c1ccc(SC2CCCC2)cc1F` (configuration not stated), the inhibition in series [1] was found to be 15.6%; in series [2], 80.1%; in series [9] it was 4.7%; in [10], 87.9%. For the same compound, the “inhibition (INH)” value is listed as less than 0% in series [6] and 9.5% in series [7].

`CC(C(=O)O)c1c(F)cc(CC2CCCC2=O)cc1-c1ccc(O)cc1` (configuration not stated): the inhibition in [1] was 15.4%; in [2] it was 38%; in [9], 0%; in series [10], 7.2%. The “inhibition (INH)” value in [6] and in series [7] was less than 0% each time.

Take `CC(C(=O)O)c1ccc(Cc2ccco2)cc1F` (configuration not stated): the inhibition in series [1] came to 64.1%; in series [2], 96.1%; in series [9], 26.3%; in [10], 79.9%. The IC50 was 21.6 µM in [3] and 4.1 µM in series [4]. In addition, the Ratio IC50 in series [5] was determined as 5.3. In addition, the “inhibition (INH)” value in series [6] came to 38.9%; in series [7] it was 45.8%. In series [8], the Activity entry is “Non-toxic”.

With `CC(C(=O)O)c1ccc(N[C@H]2CCC[C@@H]2O)cc1F` (some centres not stated), the inhibition was 45.3% in [1], 77.6% in series [2], 54.6% in series [9] and 83.4% in [10]. Moreover, the IC50 came to 9 µM in [3] and 14 µM in [4]. For the same compound, in [5], the Ratio IC50 stood at 0.7. For the same compound, the “inhibition (INH)” value is recorded as 20.6% in series [6] and 5.7% in [7].

Regarding `CC(C(=O)O)c1ccc(Cc2cccs2)cc1F` (configuration not stated), the inhibition in series [1] came to 45.8%; in [2], 89.2%; in series [9], 27.4%; in series [10] it was 76.5%. The IC50 in [3] was 19.9 µM; in series [4], 13 µM. Further, the Ratio IC50 in series [5] is 1.5. The entries for the “inhibition (INH)” value in series [6] and in series [7] were 12.5% and 28%, respectively.

Turning to `CC(C(=O)O)c1ccc(N[C@H]2CCCC[C@@H]2O)cc1F` (some centres not stated), the inhibition was 28.3% in series [1], 76.7% in series [2], 0% in [9] and 0% in series [10]. In addition, the “inhibition (INH)” value in series [6] and in [7] was less than 0% each time.

As for `CC(C(=O)O)c1ccc(CC2CCCC2=O)cc1F` (configuration not stated), the inhibition in series [1] worked out at 44.2%; in [2], 81.8%; in series [9], 32.7%; in series [10] it was 85.7%. Moreover, the Ratio IC50 in series [5] is 1.7. Moreover, the “inhibition (INH)” value in [6] worked out at 41.8%; in series [7], 54.1%. Besides, the Activity entry in series [8] is “Non-toxic”. In addition, the inhibition result in series [11] was “Active”.

Turning to `CC(C(=O)O)c1ccc(Cc2ccoc2)cc1F` (configuration not stated), the inhibition in series [1] was found to be 58.7%; in series [2], 90.9%; in series [9] it was 30.9%; in series [10], 57.5%. Moreover, the half-maximal inhibitory concentration (IC50) in series [3] is 30.1 µM; in series [4] it was 4 µM. Also, the Ratio IC50 in series [5] came out at 7.6. Besides, the “inhibition (INH)” value in series [6] was 32.7%; in [7] it was 45.2%. Moreover, in series [8], the Activity entry is “Non-toxic”.

Regarding `CC(C(=O)O)c1ccc(OC2CCCC2=O)cc1F` (configuration not stated), the inhibition in series [1] was 27.6%; in series [2], 82.5%; in [9] it was 80.6%; in series [10], 82.3%. The IC50 is 1.5 µM in [3] and 24.1 µM in series [4]. Also, the Ratio IC50 in series [5] came out at 0.1. Further, the “inhibition (INH)” value in series [6] turned out to be 30.3%; in series [7], 25%.

`CC(C(=O)O)c1cc(F)c(CC2CCCC2=O)cc1F` (configuration not stated): the inhibition in series [1] was found to be 15%; in series [2], 84.8%; in series [9], 0%; in [10] it was 81%. Besides, the “inhibition (INH)” value in [6] and in series [7] was less than 0% each time.

As to `CC(C(=O)O)c1ccc(NC2CCCCC2)cc1F` (configuration not stated), the inhibition in series [1] was found to be 0%; in series [2], 30%; in series [9] it was 0%; in series [10], 0%. In addition, the figures for the “inhibition (INH)” value in [6] and in [7] were less than 0% and 19.2%, respectively.

On to `CC(C(=O)O)c1c(F)cc(CC2CCCC2=O)cc1Br` (configuration not stated), for which the inhibition is 0% in [1], 0% in series [2], 13.8% in series [9] and 49.7% in series [10]. Besides, the “inhibition (INH)” value in series [6] and in series [7] was less than 0% throughout.

On to `CC(C(=O)O)c1ccc(CC2CCCC2=O)cc1` (configuration not stated) [LOXOPROFEN], for which the inhibition in [1] amounted to 53.2%; in series [2] it was 97.4%; in [9], 35%; in series [10], 87.5%. The Ratio IC50 in series [5] was 2.3. Also, the results for the “inhibition (INH)” value in series [6] and in series [7] were 44% and 53.1%, respectively. In series [8], the Activity result is given as “Toxic”.

For the compound `CCC(=O)C(C)Cc1ccc(C(C)C(=O)O)c(F)c1` (configuration not stated), the inhibition in series [1] stood at 0%; in [2], 0%; in series [9], 0%; in [10], 13.5%. Besides, the “inhibition (INH)” value in series [6] and in [7] was less than 0% each time.

The record behind these values is ChEMBL document CHEMBL2062479, “Synthesis and biological evaluation of derivatives of 2-{2-fluoro-4-[(2-oxocyclopentyl)methyl]phenyl}propanoic acid: nonsteroidal anti-inflammatory drugs with low gastric ulcerogenic activity” (J Med Chem, 2012).
